Dynein cargo inh: dynein cargo transport inhibition | 0.47% of 220,000 active | AID 1381 | 3617.4 mouse cells, GR-EGFP nuclear translocation imaging; test concentration mostly 20 µM; stimulated with dexamethasone, 1 µM; active compounds read low | z-score, hits read low;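 active means plate z-score of nuclear minus cytoplasmic receptor signal below a set negative limit, without overly bright fluorescence or cell loss, cut at about -3.5 in these data, passing the limit was not always enough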;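 further: z-score of nuclear minus cytoplasmic ring GR-EGFP intensity difference per well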
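Buffer or medium: Induction medium lacking tetracycline, stripped serum | Also added: Dexamethasone agonist, 1.0 µM final, for 30 min | Timing: 48 h induction, 1 h compound, 30 min dex at 37 °C | Detection: Formaldehyde fixation, Hoechst nuclear stain, 10x automated fluorescence imaging | Measure: Nuclear versus cytoplasmic GR-EGFP signal, averaged per well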
CHOP inhibitor: inhibitors of CHOP induction in ER stress response | AID 2732 | 3.8% of 220,000 active | CHO-K1 CHOP-promoter luciferase, tunicamycin-induced, 15-18 h | inhibition, % at 10 µM;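 active means compounds that reduced the stress-induced luciferase reporter signal by more than about 70% of percent inhibition, limit read from the data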;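 further: 0% = tunicamycin plus vehicle and 100% = wells without tunicamycin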
MT stabilize HCS: microtubule stabilizers in HeLa cells; HeLa tubulin immunostaining HCS, 24 h; share of cells brighter than vehicle mean+2SD; % tubulin-high responders, % at 10 µM; AID 2205; 0.83% of 200,000 active;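 active means plate Z-score above 3 for both tubulin-high and condensed-nucleus cell shares, with cell loss under 80%, at 10 µM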;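 further: anti alpha tubulin signal scored within the nucleus-defined area of each cell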
L major viab: Leishmania major promastigote growth inhibition; 9% of 200,000 active; Leishmania major promastigotes, resazurin fluorescence viability; inhibition, % at 10 µM; in the data active means inhibition above about 50%;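 further: promastigotes grown with compound for 44 hours at 28 °C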
b-catenin transl: beta-catenin nuclear translocation modulation. HeLa beta-catenin nuclear translocation, immunofluorescence imaging. nuclear translocation activity, % at 5 µM. 0.3% of 190,000 active;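 active means nuclear translocation activity above 50% at 5 µM, with a well cell count of 50 or more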;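 further: per-cell ratio of nuclear to cytoplasmic median beta-catenin stain intensity; plate controls were DMSO negative control for no effect and GSK-3 inhibitor IX positive control for full effect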
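System: Human HeLa cells, endogenous beta-catenin | Compound dosing: 5 µM primary, 0.02–20 µM confirmation | Timing: 24 h compound exposure at 37°C, 5% CO2 | Measured by: Fluorescence imaging of beta-catenin antibody stain plus DAPI | Read-out basis: % activation of per-cell nuclear versus cytoplasmic median beta-catenin signal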
Autophagy HCS: autophagy modulation, high-content screen. calls only at 10 µM (by protocol). AID 463193. MEF GFP-LC3 puncta imaging; test concentration mostly 10 µM. 0.98% of 190,000 active;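 active means percentage of spot-positive cells more than 3 SD above its plate mean, without a fluorescence outlier flag or 80% toxicity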;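 further: spot-positive cell cutoff set from DMSO-treated cells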
The depositor's hits bear a star; i = inactive; / = no result shown; + = active, no number. In the library only some 12% were active in any assay of this set; here they are far more common.

SMILES | Dynein cargo inh | CHOP inhibitor | MT stabilize HCS | L major viab | b-catenin transl | Autophagy HCS
CCS(=O)(=O)c1nc(S(=O)(=O)c2ccc(Cl)cc2)c(NCCOC)s1 | 1.16 | 25.1 | 3.4 | 2.7 | 0.1 | i
C=CCn1c(SCc2ccc(Cl)cc2)nc2cc(C(=O)N3CCC(C(N)=O)CC3)ccc2c1=O | -0.449 | 83.2* | 4.1 | -3.0 | -4.4 | i
O=c1cnn(-c2ccc(Cl)cc2Cl)c(-c2ccccc2)c1 | 1.1 | 69.5 | 3.2 | 91.5* | 4.2 | i
O=S1(=O)N=C(N/N=C/C=C/c2ccccc2)c2ccccc21 | -0.0525 | -25.4 | 3.7 | 22.0 | -1.9 | i
COc1ccc(NC(=O)Cn2c(C)cc(=O)c3ccccc32)cc1 | -0.142 | 9.7 | 3.1 | -0.8 | -1.7 | i
Cc1ccc(COc2ccc(/C=N/O)cc2)cc1 | 0.235 | 17.4 | 1.3 | 58.1* | -3.8 | i
CCn1c2ccccc2c2cc(NC(=O)c3ccco3)ccc21 | 0.244 | -15.5 | 3.8 | 2.5 | 0.4 | i
C=CCn1c(N)c(C(=O)OCCC)c2nc3ccccc3nc21 | 0.059 | 37.3 | 2.7 | 99.6* | 0.6 | i
O=C(CN1CCCCC1)Nc1cccc(Oc2ccccc2)c1 | -0.178 | 36.0 | 2.6 | 4.7 | / | i
OCCN1CCN(C2Cc3cc(Cl)ccc3Sc3ccc(Cl)cc32)CC1 (stereo unspecified) (tested in a mixture with another compound) | -1.3 | 74.7* | 2.9 | 54.6* | 1.2 | i
O=C(NCc1ccco1)c1cccc(-c2nnc(-c3ccccc3)o2)c1 | 0.731 | 61.0 | 1.2 | 32.3 | 0.0 | i
CCCC(=O)NC(NC(=S)Nc1ccc(S(N)(=O)=O)cc1)C(Cl)(Cl)Cl (stereo unspecified) | 0.242 | -4.3 | 4.2 | -6.3 | -2.5 | i
O=C(CN1CCOCC1)Nc1nc(-c2ccc3c(c2)CCN3S(=O)(=O)c2ccccc2)cs1 | -0.984 | 12.4 | 1.7 | 67.5* | 3.6 | i
Nc1ccc(-c2nc3ccc(C(=O)O)cc3s2)cc1 | 0.687 | 92.1* | 7.2 | -0.3 | -0.4 | i
Cc1ccc(NC(=S)N2CCC(c3ccccc3)C2)c(Cl)c1 (stereo unspecified) | -0.675 | 7.0 | 5.2 | 13.4 | -0.3 | i
O=C(C1=C[C@H](C2CCCCC2)C[C@H](OCCCCO)O1)N1CCN(Cc2ccccc2)CC1 | -0.209 | 1.7 | 1.9 | 59.0* | -1.2 | i
NNc1nc2c(-c3ccc(Cl)cc3)nnn2c2ccccc12 | 1.23 | 91.0* | 8.0 | 86.2* | -0.7 | +
COc1ccc([N+](=O)[O-])cc1NC(=O)C(C)OC(=O)c1cccnc1 (stereo unspecified) | 0.0602 | 8.1 | 2.2 | -1.9 | 1.9 | i
CCc1c(C)nc(Nc2nc(C)c3cc(OC)ccc3n2)[nH]c1=O | 0.37 | 13.6 | 3.8 | 98.4* | 0.2 | i
N#C/C(=C/c1ccc(Br)s1)C(=O)NCCc1c[nH]c2ccccc12 | -0.665 | 36.9 | 4.8 | -6.0 | -0.7 | i
COc1ccc2cc3cc(C(=O)Nc4ccccc4N4CCN(C)CC4)oc3nc2c1 | -0.143 | 86.0* | 43.4 | 99.5* | -0.9 | +
COc1ccc(Oc2ccc(/C=C/C(=O)c3cccc(OC)c3)cc2[N+](=O)[O-])cc1 | -0.695 | -98.6 | 30.8 | 100.3* | -4.1 | i
N#Cc1c(-c2cccs2)cc(C2CC2)nc1SCC(N)=O | -0.076 | 7.2 | 2.5 | -3.8 | -1.7 | i
CC1=CN2C(=N)/C(=C\c3cn(CCCOc4ccccc4)c4ccccc34)C(=O)N=C2S1 | -0.202 | 52.9 | 8.4 | 5.0 | -2.0 | i
Cc1ccc(C)c(N2CCN(C(=O)C34CC5CC(C3)CC(n3nnc(C)n3)(C5)C4)CC2)c1 | 1.03 | 29.1 | / | / | -0.3 | /
CC(C)(C)C(=O)Nc1cccc(OC(F)(F)C(F)Cl)c1 (stereo unspecified) | -0.119 | 36.5 | 5.4 | 17.0 | -2.0 | i
CC(=O)N(C(C)=O)N1C(=O)/C(=C/c2ccc(Cl)cc2)SC1=S | -0.535 | 91.4* | 4.7 | 33.8 | -1.0 | i
CC1=NN(C(=O)c2cc(C)nn2C)C(O)(C(F)(F)F)C1 (stereo unspecified) | -1.05 | 46.9 | 1.3 | -5.0 | -3.9 | i
COc1ccc(NC(=O)CNS(=O)(=O)c2cccc3nonc23)c(OC)c1 | -1.12 | 0.8 | 6.5 | -8.4 | / | i
